Measurements published in ChEMBL document CHEMBL1141713, “Bisphosphonate inhibitors of ATP-mediated HIV-1 reverse transcriptase catalyzed excision of chain-terminating 3'-azido, 3'-deoxythymidine: a QSAR investigation” (Bioorg Med Chem, 2008).
Active and inactive are the calls of the source. The rule behind the calls is not given here.

Columns and labels:
[1] = Toxicity against human NCI-H460 cells assessed as growth inhibition by broth microdilution method; type: cell-based
How it was run: (§1)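 Cells grown in RPMI-1640 with 2mM L-glutamine and 10% FBS at 37°C, 5% CO₂. Seeded at 5,000 cells/well and exposed to compounds in half-log serial dilution, 316μM–10nM (100μM–10nM when the DMSO stock was used), for 4 days. Read-out by MTT, absorbance at 600nm. IC₅₀ fitted to a rectangular hyperbola with Imax fixed at 100%.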

[2] = system: Human immunodeficiency virus 1; experiment: Inhibition of the ATP-mediated HIV1 reverse transcriptase D67N/K70R/T215F/K219Q mutant catalyzed DNA synthesis
[3] = Inhibition of the ATP-mediated HIV1 reverse transcriptase D67N/K70R/T215F/K219Q mutant catalyzed 3'-azido, 3'-deoxythymidine excision from AZT-terminated DNA primers; set-up: species or system Human immunodeficiency virus 1
How it was run: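 TAM-RT incubated with 5′-³²P-labeled 57/19 heteropolymeric DNA T/P whose 20 nt primer was chain-terminated with AZTMP (RT:T/P 4:1), in 50 mM Tris-HCl pH 8.0, 50 mM KCl, with or without varying bisphosphonate. Started with 10 mM MgCl₂ + 3.0 mM ATP, inorganic pyrophosphatase included. Timed aliquots quenched in formamide/EDTA dye. 20 nt and 19 nt excision product resolved on denaturing gel, quantified by phosphorimaging; IC₅₀.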

[4] = Toxicity against human SF268 cells assessed as growth inhibition by broth microdilution method; type: cell-based, SF-268; how it was run: as §1
[5] = Toxicity against human MCF7 cells assessed as growth inhibition by broth microdilution method; type: cell-based; how it was run: as §1

For O=P(O)(O)C(Nc1cccc(Br)c1)P(=O)(O)O, the IC50 [1] was > 300 µM, the Activity [2] was “inactive” and the IC50 [3] was 1 µM. The pIC50 [3] was 6, the IC50 [4] was > 300 µM and the IC50 [5] was > 300 µM.

In the case of O=P(O)(O)C(Nc1cccc(-c2ccccc2)c1)P(=O)(O)O, the IC50 [1] is reported as 253 µM, the Activity [2] is reported as “inactive” and the IC50 [3] is reported as 3.2 µM. It also gave a pIC50 [3] of 5.5, an IC50 [4] of 269 µM and an IC50 [5] of 289 µM.

In the case of O=P(O)(O)C(O)(Cc1cccc(-c2ccc(Cl)cc2)c1)P(=O)(O)O, the IC50 [1] is reported as 39 µM, the Activity [2] is reported as “inactive” and the IC50 [3] is reported as 0.9 µM. It also gave a pIC50 [3] of 6.1, an IC50 [4] of 48 µM and an IC50 [5] of 41 µM.

For O=P(O)(O)C(Nc1cccc(-c2ccc(F)cc2F)c1)P(=O)(O)O, the IC50 [1] was > 300 µM, the Activity [2] was “inactive” and the IC50 [3] was 3.9 µM. For the same molecule, the pIC50 [3] was 5.4, the IC50 [4] was > 300 µM and the IC50 [5] was > 300 µM.

For O=P(O)(O)C(O)(Cc1cccc(-c2ccc(F)c(F)c2)c1)P(=O)(O)O, the IC50 [1] was 253 µM, the Activity [2] was “inactive” and the IC50 [3] was 1 µM. The pIC50 [3] was 6, the IC50 [4] was 236 µM and the IC50 [5] was 225 µM.

With CCCCCCc1ccc(NC(P(=O)(O)O)P(=O)(O)O)cc1 the IC50 [3] was 302 µM and the pIC50 [3] was 3.5.

With COc1ccc(-c2ccc(CC(O)(P(=O)(O)O)P(=O)(O)O)cc2)cc1 the Activity [2] was “inactive”, the IC50 [3] was 5.2 µM and the pIC50 [3] was 5.3.

For O=P(O)(O)C(Nc1cccc(CO)c1)P(=O)(O)O, the IC50 [1] was > 300 µM, the Activity [2] was “inactive” and the IC50 [3] was 7.9 µM. For the same molecule, the pIC50 [3] was 5.1, the IC50 [4] was > 300 µM and the IC50 [5] was > 300 µM.

In the case of O=P(O)(O)C(Nc1ccc(Cc2ccccc2)cc1)P(=O)(O)O, the IC50 [1] is reported as > 100 µM, the Activity [2] is reported as “inactive” and the IC50 [3] is reported as 3.5 µM. The pIC50 [3] was 5.5, the IC50 [4] was > 100 µM and the IC50 [5] was > 100 µM.

With NCCCCCC(O)(P(=O)(O)O)P(=O)(O)O [NERIDRONIC ACID] the IC50 [3] was 302 µM and the pIC50 [3] was 3.5.

With O=P(O)(O)C(O)(Cc1ccc(-c2ccc(Cl)cc2)cc1)P(=O)(O)O the IC50 [1] was > 100 µM, the Activity [2] was “inactive” and the IC50 [3] was 3.9 µM. The pIC50 [3] was 5.4, the IC50 [4] was > 100 µM and the IC50 [5] was > 100 µM.

For O=P(O)(O)C(CNc1cccc(-c2ccccc2)c1)P(=O)(O)O, the IC50 [1] was > 300 µM, the Activity [2] was “inactive” and the IC50 [3] was 11.2 µM. The pIC50 [3] was 5, the IC50 [4] was > 300 µM and the IC50 [5] was > 300 µM.

Work on CN(CCCc1ccccc1)CCC(O)(P(=O)(O)O)P(=O)(O)O yielded an IC50 [3] of 302 µM and a pIC50 [3] of 3.5.

With O=P(O)(O)C(O)(Cc1ccccc1)P(=O)(O)O the IC50 [3] was 302 µM and the pIC50 [3] was 3.5.

In the case of O=P(O)(O)C(O)(Cc1cccc(Oc2ccccc2)c1)P(=O)(O)O, the IC50 [1] is reported as 212 µM, the Activity [2] is reported as “inactive” and the IC50 [3] is reported as 3.3 µM. For the same molecule, the pIC50 [3] was 5.5, the IC50 [4] was 176 µM and the IC50 [5] was 188 µM.

With O=P(O)(O)C(Nc1cccc(-c2cc(F)cc(F)c2)c1)P(=O)(O)O the IC50 [1] was > 100 µM, the Activity [2] was “inactive” and the IC50 [3] was 2.2 µM. The pIC50 [3] was 5.7, the IC50 [4] was > 100 µM and the IC50 [5] was > 100 µM.

For COCc1cccc(NC(P(=O)(O)O)P(=O)(O)O)c1, the IC50 [1] was > 300 µM, the Activity [2] was “inactive” and the IC50 [3] was 9.5 µM. For the same molecule, the pIC50 [3] was 5, the IC50 [4] was > 300 µM and the IC50 [5] was > 300 µM.

O=P(O)(O)C(Nc1ccc(-c2ccccc2)cc1)P(=O)(O)O showed an IC50 [3] of 302 µM and a pIC50 [3] of 3.5.

With O=P(O)(O)C(O)(Cc1cccc2ccccc12)P(=O)(O)O the IC50 [1] was 248 µM, the Activity [2] was “inactive” and the IC50 [3] was 1.3 µM. The pIC50 [3] was 5.9, the IC50 [4] was 225 µM and the IC50 [5] was 259 µM.

With COc1cccc(CC(O)(P(=O)(O)O)P(=O)(O)O)c1 the IC50 [1] was > 300 µM, the Activity [2] was “inactive” and the IC50 [3] was 5.4 µM. The pIC50 [3] was 5.3, the IC50 [4] was > 300 µM and the IC50 [5] was > 300 µM.

In the case of O=P(O)(O)C(Nc1cccc(-c2ccc(F)c(F)c2)c1)P(=O)(O)O, the IC50 [1] is reported as > 300 µM, the Activity [2] is reported as “inactive” and the IC50 [3] is reported as 2.1 µM. For the same molecule, the pIC50 [3] was 5.7, the IC50 [4] was > 300 µM and the IC50 [5] was > 300 µM.

For O=P(O)(O)C(O)(Cc1ccc(Cl)c(Cl)c1)P(=O)(O)O, the IC50 [1] was 241 µM, the Activity [2] was “inactive” and the IC50 [3] was 0.5 µM. For the same molecule, the pIC50 [3] was 6.3, the IC50 [4] was 208 µM and the IC50 [5] was 213 µM.

Work on O=P(O)(O)C(O)(C[n+]1ccccc1)P(=O)(O)O yielded an IC50 [3] of 302 µM and a pIC50 [3] of 3.5.

With COc1ccc(-c2cccc(CC(O)(P(=O)(O)O)P(=O)(O)O)c2)cc1 the IC50 [1] was 118 µM, the Activity [2] was “inactive” and the IC50 [3] was 2.4 µM. It also gave a pIC50 [3] of 5.6, an IC50 [4] of 139 µM and an IC50 [5] of 128 µM.

In the case of O=P(O)(O)C(O)(Cc1cccc(-c2ccc(F)cc2)c1)P(=O)(O)O, the IC50 [1] is reported as 175 µM, the Activity [2] is reported as “inactive” and the IC50 [3] is reported as 1.9 µM. The pIC50 [3] was 5.7, the IC50 [4] was 224 µM and the IC50 [5] was 173 µM.

With CCCCCCCCCCCC(O)(P(=O)(O)O)P(=O)(O)O the IC50 [3] was 302 µM and the pIC50 [3] was 3.5.

In the case of O=P(O)(O)C(CNc1ccc(-c2ccccc2)cc1)P(=O)(O)O, the IC50 [1] is reported as 95 µM, the Activity [2] is reported as “inactive” and the IC50 [3] is reported as 4.6 µM. The pIC50 [3] was 5.3, the IC50 [4] was 95 µM and the IC50 [5] was 84 µM.

In the case of CN(C)c1ccccc1CC(O)(P(=O)(O)O)P(=O)(O)O, the IC50 [1] is reported as > 300 µM, the Activity [2] is reported as “inactive” and the IC50 [3] is reported as 51.3 µM. The pIC50 [3] was 4.3, the IC50 [4] was > 300 µM and the IC50 [5] was > 300 µM.

Molecule CCCCCCCCCC(O)(P(=O)(O)O)P(=O)(O)O has an IC50 [3] of 302 µM and a pIC50 [3] of 3.5.

With CCCCCCCc1ccc(NC(P(=O)(O)O)P(=O)(O)O)cc1 the IC50 [3] was 302 µM and the pIC50 [3] was 3.5.

With O=P(O)(O)C(O)(Cc1ccc(-c2ccc(F)cc2)cc1)P(=O)(O)O the IC50 [1] was > 300 µM, the Activity [2] was “inactive” and the IC50 [3] was 2.9 µM. The pIC50 [3] was 5.5, the IC50 [4] was > 300 µM and the IC50 [5] was > 300 µM.

For O=P(O)(O)C(O)(Cc1cccc(-c2cc(F)ccc2F)c1)P(=O)(O)O, the IC50 [1] was 141 µM, the Activity [2] was “inactive” and the IC50 [3] was 1.5 µM. The pIC50 [3] was 5.8, the IC50 [4] was 122 µM and the IC50 [5] was 165 µM.

With Nc1ccccc1CC(O)(P(=O)(O)O)P(=O)(O)O the IC50 [1] was 187 µM, the Activity [2] was “inactive” and the IC50 [3] was 38 µM. The pIC50 [3] was 4.4, the IC50 [4] was 186 µM and the IC50 [5] was 205 µM.

With Cc1ccc(NC(P(=O)(O)O)P(=O)(O)O)cc1-c1ccccc1 the IC50 [1] was 301 µM, the Activity [2] was “inactive” and the IC50 [3] was 5 µM. For the same molecule, the pIC50 [3] was 5.3, the IC50 [4] was 297 µM and the IC50 [5] was 296 µM.

In the case of CCCCCCCCC(O)(P(=O)(O)O)P(=O)(O)O, the IC50 [3] is reported as 302 µM and the pIC50 [3] is reported as 3.5.
